# Assays:
# [1] = target: Adenosine receptor A2a (Homo sapiens) (UniProt P29274); assay: Displacement of [3H]ZM241385 from human Adenosine A2A receptor expressed in HeLa cells at 1 uM after 30 mins; format: cell-based
# Method in brief: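 Membranes from HeLa cells expressing human A2A were labelled with 3 nM [3H]ZM241385, with non-specific binding defined by 50 µM NECA, and incubated at 25 °C for 30 min. The value is percent displacement of specific binding at 1 µM test compound (n = 2).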
# [2] = target: T1, Adenosine receptor A3 (Homo sapiens) (UniProt P0DMS8); assay: Displacement of [3H]NECA from human Adenosine A3 receptor expressed in HeLa cells at 1 uM after 180 mins
# T1 sequence (whole entry): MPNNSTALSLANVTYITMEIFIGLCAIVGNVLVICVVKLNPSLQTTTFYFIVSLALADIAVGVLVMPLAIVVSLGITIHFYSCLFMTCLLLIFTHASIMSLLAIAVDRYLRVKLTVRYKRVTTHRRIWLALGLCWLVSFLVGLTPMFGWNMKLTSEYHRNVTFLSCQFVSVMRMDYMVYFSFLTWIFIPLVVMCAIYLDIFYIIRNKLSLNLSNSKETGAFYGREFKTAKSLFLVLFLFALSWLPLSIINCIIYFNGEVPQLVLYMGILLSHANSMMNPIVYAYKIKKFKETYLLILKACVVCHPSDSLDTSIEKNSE
# [3] = target: T2, Adenosine receptor A1 (Homo sapiens) (UniProt P30542); assay: Displacement of [3H]DPCPX from human Adenosine A1 receptor expressed in CHO cells at 1 uM after 60 mins; format: cell-based
# T2 sequence (whole entry): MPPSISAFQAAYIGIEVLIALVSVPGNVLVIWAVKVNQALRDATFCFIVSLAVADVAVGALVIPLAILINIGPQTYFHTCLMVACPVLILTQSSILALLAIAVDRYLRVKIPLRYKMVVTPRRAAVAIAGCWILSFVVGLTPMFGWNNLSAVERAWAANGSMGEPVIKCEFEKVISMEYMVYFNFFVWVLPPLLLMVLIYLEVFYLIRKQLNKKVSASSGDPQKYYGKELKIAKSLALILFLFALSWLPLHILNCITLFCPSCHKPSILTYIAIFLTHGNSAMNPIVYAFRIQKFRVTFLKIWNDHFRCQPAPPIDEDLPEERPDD
# Method in brief: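 Competition binding on membranes from CHO cells expressing human A1, labelled with 2 nM [3H]DPCPX. Non-specific binding was defined with 10 µM R-PIA, and incubation was at 25 °C for 60 min. The value is percent inhibition of specific binding at 1 µM test compound (n = 2, average).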
# [4] = target: T3, Adenosine receptor A2b (Homo sapiens) (UniProt P29275); assay: Displacement of [3H]DPCPX from human Adenosine A2B receptor expressed in HEK293 cells at 1 uM after 30 mins; format: cell-based
# T3 sequence (whole entry): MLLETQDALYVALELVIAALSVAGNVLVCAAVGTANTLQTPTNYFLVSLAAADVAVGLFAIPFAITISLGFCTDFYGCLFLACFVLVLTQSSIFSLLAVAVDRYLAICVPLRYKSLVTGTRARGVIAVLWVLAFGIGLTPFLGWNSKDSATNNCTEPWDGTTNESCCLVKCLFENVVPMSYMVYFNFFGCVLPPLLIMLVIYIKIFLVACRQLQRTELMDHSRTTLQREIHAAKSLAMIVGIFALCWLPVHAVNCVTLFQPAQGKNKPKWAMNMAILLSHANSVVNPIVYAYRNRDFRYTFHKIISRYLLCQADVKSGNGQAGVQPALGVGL
# Method in brief: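 Membranes from HEK-293 cells expressing human A2B were labelled with 35 nM [3H]DPCPX, with non-specific binding defined by 400 µM NECA, and incubated at 25 °C for 30 min.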
# [5] = target: T4, Adenosine receptor A2b (Homo sapiens, UniProt P29275); assay: Displacement of [3H]DPCPX from human Adenosine A2B receptor expressed in HEK293 cells after 30 mins; format: cell-based
# T4 sequence (P29275 whole entry): T3 sequence (whole entry)
# Sequence of Adenosine receptor A2a (Homo sapiens) (P29274 whole entry): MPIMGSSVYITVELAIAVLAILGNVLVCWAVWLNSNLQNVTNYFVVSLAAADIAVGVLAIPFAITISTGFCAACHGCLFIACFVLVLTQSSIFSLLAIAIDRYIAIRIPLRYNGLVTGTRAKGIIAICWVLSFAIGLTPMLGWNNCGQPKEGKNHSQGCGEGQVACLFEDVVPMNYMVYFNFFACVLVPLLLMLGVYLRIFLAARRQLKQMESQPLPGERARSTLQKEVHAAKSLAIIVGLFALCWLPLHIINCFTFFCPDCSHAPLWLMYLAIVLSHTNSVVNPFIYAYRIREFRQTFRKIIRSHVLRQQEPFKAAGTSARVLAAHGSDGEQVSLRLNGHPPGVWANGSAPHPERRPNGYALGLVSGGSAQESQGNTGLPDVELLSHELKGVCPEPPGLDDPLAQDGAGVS
Structure (SMILES),Activity [1] [%],Activity [2] [%],Activity [3] [%],Activity [4] [%],Ki [5] [nM]
CC1=C(C(=O)OC(C)C)C(c2ccco2)NC(=O)N1 (centres undefined),30,1,20,–,–
CC1=C(C(=O)OC(C)C)C(c2cccs2)NC(=O)N1 (centres undefined),19,14,37,44,–
CC1=C(C(=O)OC(C)C)C(c2ccoc2)NC(=O)N1 (centres undefined),26,3,25,–,–
CC1=C(C(=O)OC(C)C)C(c2ccsc2)NC(=O)N1 (centres undefined),25,1,26,–,–
CCOC(=O)C1=C(C)NC(=O)NC1c1ccco1 (centres undefined),41,2,18,–,–
CCOC(=O)C1=C(C)NC(=O)NC1c1cccs1 (centres undefined),33,1,1,44,–
CCOC(=O)C1=C(C)NC(=O)NC1c1ccoc1 (centres undefined),39,1,21,–,–
CCOC(=O)C1=C(C)NC(=O)NC1c1ccsc1 (centres undefined),39,24,22,–,–
CC1=C(C(=O)OC(C)C)C(c2ccoc2)n2ccnc2N1 (racemic),4,10,1,–,277
CC1=C(C(=O)OC(C)C)C(c2ccsc2)n2ncnc2N1 (racemic),2,5,3,–,817
CCOC(=O)C1=C(C)Nc2nc3ccccc3n2C1c1ccco1 (racemic),14,1,5,–,12
CC1=C(C(=O)OC(C)C)C(c2ccoc2)n2ncnc2N1 (racemic),2,20,2,–,350
CC1=C(C(=O)OC(C)C)C(c2ccsc2)n2ccnc2N1 (racemic),1,1,3,–,847
CC1=C(C(=O)OC(C)C)C(c2cccs2)n2c(nc3ccccc32)N1 (racemic),17,3,1,–,371
CC1=C(C(=O)OC(C)C)C(c2ccco2)n2ccnc2N1 (racemic),4,2,3,–,85.6
CCOC(=O)C1=C(C)NC(=O)CC1c1ccco1 (racemic),13,24,22,–,2540
CCOC(=O)C1=C(C)Nc2nc3ccccc3n2C1c1ccoc1 (racemic),11,1,7,–,20.6
CCOC(=O)C1=C(C)Nc2nc3ccccc3n2C1c1ccsc1 (racemic),10,2,3,–,29.7
CCOC(=O)C1=C(C)Nc2nc3ccccc3n2C1c1cccs1 (racemic),16,1,8,–,485
CC1=C(C(=O)OC(C)C)C(c2cccs2)n2ccnc2N1 (racemic),3,5,3,–,728
CC1=C(C(=O)OC(C)C)C(c2ccoc2)n2c(nc3ccccc32)N1 (racemic),22,2,12,–,11.4
CCOC(=O)C1=C(C)Nc2nccn2C1c1ccco1 (racemic),5,6,2,–,108
CC1=C(C(=O)OC(C)C)C(c2ccsc2)n2c(nc3ccccc32)N1 (racemic),3,21,11,–,29.3

Structure (SMILES),Activity [1] [%],Activity [2] [%],Activity [3] [%],Activity [4] [%],Ki [5] [nM]
CCOC(=O)C1=C(C)Nc2ncnn2C1c1ccoc1 (racemic),1,4,2,–,602
CCOC(=O)C1=C(C)Nc2ncnn2C1c1ccsc1 (racemic),21,2,3,–,699
CC1=C(C(=O)OC(C)C)C(c2ccco2)CC(=O)N1 (racemic),14,31,14,15,–
CC1=C(C(=O)OC(C)C)C(c2cccs2)CC(=O)N1 (racemic),1,22,2,3,–
CC1=C(C(=O)OC(C)C)C(c2cccs2)n2ncnc2N1 (racemic),1,3,1,1,–
CC1=C(C(=O)OC(C)C)C(c2ccoc2)CC(=O)N1 (racemic),25,24,23,20,–
CC1=C(C(=O)OC(C)C)C(c2ccsc2)CC(=O)N1 (racemic),3,20,4,21,–
CCN1CC2=C(C1=O)C(c1ccco1)NC(=O)N2 (racemic),7,20,7,17,–
CCN1CC2=C(C1=O)C(c1cccs1)NC(=O)N2 (racemic),2,21,12,28,–
CCN1CC2=C(C1=O)C(c1ccoc1)NC(=O)N2 (racemic),13,17,16,35,–
CCN1CC2=C(C1=O)C(c1ccsc1)NC(=O)N2 (racemic),17,31,27,18,–
CCOC(=O)C1=C(C)NC(=O)CC1c1cccs1 (racemic),11,21,16,18,–
CCOC(=O)C1=C(C)NC(=O)CC1c1ccoc1 (racemic),8,15,9,14,–
CCOC(=O)C1=C(C)NC(=O)CC1c1ccsc1 (racemic),4,13,1,12,–
CCOC(=O)C1=C(C)Nc2nccn2C1c1ccoc1 (racemic),1,3,2,12,–
CCOC(=O)C1=C(C)Nc2nccn2C1c1ccsc1 (racemic),3,2,1,10,–
CCOC(=O)C1=C(C)Nc2ncnn2C1c1ccco1 (racemic),20,4,15,3,–
CCOC(=O)C1=C(C)Nc2ncnn2C1c1cccs1 (racemic),2,15,1,15,–
O=C1NC2=C(C(=O)OC2)C(c2ccco2)N1 (racemic),2,3,3,2,–
O=C1NC2=C(C(=O)OC2)C(c2cccs2)N1 (racemic),1,1,1,10,–
O=C1NC2=C(C(=O)OC2)C(c2ccoc2)N1 (racemic),3,1,9,9,–
O=C1NC2=C(C(=O)OC2)C(c2ccsc2)N1 (racemic),3,2,13,8,–

# From ChEMBL document CHEMBL3784997 (J Med Chem, 2016)
